Measurements published in ChEMBL document CHEMBL1123309, “Esters and lactones of phenolic amino carboxylic acids: prodrugs for iron chelation” (J Med Chem, 1986).
Several values for one entry are separate records, joined by “and”; a condition that tells them apart may be missing. Identical values can stand only once.

Experiments:
Mus musculus [1] = assay: BDF1 male mice were administered with 200 mg/kg ip and percent change in iron levels was determined in Feces; type: functional; details: route intraperitoneal
Outline: (§1)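 Male BDF1 mice made iron-overloaded by transfusion of washed, heat-treated (50 °C, 30 min) canine red cells. Dosing began 2 days after the last transfusion, once daily for 7 days, in distilled water or 2% Polysorbate 80 suspension. Daily group urine was collected. Pooled feces were digested in 1 N HCl (90 °C, 30 min). Liver and spleen were homogenized in saline. Iron was measured by atomic absorption and expressed as % change vs transfused controls.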

Mus musculus [2] = assay: BDF1 male mice were administered with 200 mg/kg ip and percent change in iron levels was determined in Liver; type: functional; details: route intraperitoneal; outline: as §1
Mus musculus [3] = assay: BDF1 male mice were administered with 200 mg/kg ip and percent change in iron levels was determined in Spleen; type: functional; details: route intraperitoneal; outline: as §1
Mus musculus [4] = assay: BDF1 male mice were administered with 200 mg/kg ip and percent change in iron levels was determined in Urine; type: functional; details: route intraperitoneal; outline: as §1
Mus musculus [5] = assay: BDF1 male mice were administered with 200 mg/kg po and percent change in iron levels was determined in Feces; type: functional
Outline: (§2)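 Hypertransfused male BDF1 mice (canine red cells, washed and heated at 50 °C for 30 min) were dosed orally for 7 days with compound in distilled water or a fine suspension with Polysorbate 80 (2% final). Daily group urine and pooled feces (1 N HCl digest, 90 °C, 30 min, triplicate) were collected, and liver and spleen were homogenized. Iron was measured by atomic absorption and reported as % change vs transfused control.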

Mus musculus [6] = assay: BDF1 male mice were administered with 200 mg/kg po and percent change in iron levels was determined in Liver; type: functional; outline: as §2
Mus musculus [7] = assay: BDF1 male mice were administered with 200 mg/kg po and percent change in iron levels was determined in Spleen; type: functional; outline: as §2
Mus musculus [8] = assay: BDF1 male mice were administered with 200 mg/kg poand percent change in iron levels was determined in Urine; type: functional; outline: as §2
Mus musculus [9] = assay: BDF1 male mice were administered with the compound and number of survivors was determined at a dose 200 mg/kg ip out of 10 tested; type: functional; details: route intraperitoneal
Outline: (§3)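 Male BDF1 mice were iron-loaded by transfusion of canine red cells. The cells were heparinised, washed twice in isotonic saline and heated at 50 °C for 30 min. Dosing started two days after the last transfusion, once daily for 7 consecutive days. Compounds were given in distilled water or as a fine aqueous suspension with Polysorbate 80 (2% final). Toxic signs were recorded daily and survivors counted per group.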

Mus musculus [10] = assay: BDF1 male mice were administered with the compound and number of survivors was determined at a dose 200 mg/kg peroral out of 10 tested; type: functional; details: route oral; outline: as §3
Mus musculus [11] = assay: BDF1 male mice were administered with 25 mg/kg orally and percent change in iron levels was determined in faeces; type: functional, Feces; details: dose 100 mg/kg; route intraperitoneal; in the assay text read “100 mg/kg intraperitoneally” for “25 mg/kg orally”
Mus musculus [12] = assay: BDF1 male mice were administered with 25 mg/kg orally and percent change in iron levels was determined in urine; type: functional; details: dose 100 mg/kg; route intraperitoneal; in the assay text read “100 mg/kg intraperitoneally” for “25 mg/kg orally”
Mus musculus [13] = assay: BDF1 male mice were administered with 200 mg/kg orally and percent change in iron levels was determined in faeces; type: functional, Feces; details: route oral; outline: as §1
Mus musculus [14] = assay: BDF1 male mice were administered with 200 mg/kg orally and percent change in iron levels was determined in liver; type: functional; details: route oral; outline: as §1
Mus musculus [15] = assay: BDF1 male mice were administered with 200 mg/kg orally and percent change in iron levels was determined in spleen; type: functional; details: route oral; outline: as §1
Mus musculus [16] = assay: BDF1 male mice were administered with 100 mg/kg orally and percent change in iron levels was determined in spleen; type: functional; details: route intraperitoneal, in the assay text read “intraperitoneally” for “orally”; outline: as §1
Mus musculus [17] = assay: BDF1 male mice were administered with the compound and number of survivors was determined at a dose 100 mg/kg intraperitoneally out of 10 tested; type: functional; details: route intraperitoneal; outline: as §3
[18] = Half life was determined at pH 10.5 in the presence of Fe(III) Half life was determined Titrimetrically; type: ADME; details: pH 7.5; in the assay text read “pH 7.5” for “pH 10.5”
Outline: (§4)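 Metal and chelator were each 5 × 10⁻⁴ M. Constant pH was held with 0.05 M NaOH. Hydrolysis rate came from base consumption, with first-order kinetics.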

[19] = First order rate constant was determined Titrimetrically) at pH 7.5 in the presence of Fe(III)
[20] = First order rate constant was determined Spectrophotometrically at pH 7.5 in the presence of Fe(III)
[21] = Half life was determined at pH 7.5 in the presence of Fe(III) Half life was determined Spectrophotometrically
Mus musculus [22] = assay: BDF1 male mice were administered with 150 mg/kg po and percent change in iron levels was determined in Feces; type: functional; outline: as §1
Mus musculus [23] = assay: BDF1 male mice were administered with 150 mg/kg po and percent change in iron levels was determined in Liver; type: functional; outline: as §1
Mus musculus [24] = assay: BDF1 male mice were administered with 150 mg/kg po and percent change in iron levels was determined in Spleen; type: functional; outline: as §1
Mus musculus [25] = assay: BDF1 male mice were administered with 150 mg/kg po and percent change in iron levels was determined in Urine; type: functional; outline: as §1
Mus musculus [26] = assay: BDF1 male mice were administered with 100 mg/kg ip and percent change in iron levels was determined in Feces; type: functional; details: route intraperitoneal; outline: as §1
Mus musculus [27] = assay: BDF1 male mice were administered with 100 mg/kg ip and percent change in iron levels was determined in Spleen; type: functional; details: route intraperitoneal; outline: as §1
Mus musculus [28] = assay: BDF1 male mice were administered with 100 mg/kg ip and percent change in iron levels was determined in Urine; type: functional; details: route intraperitoneal; outline: as §1
Mus musculus [29] = assay: BDF1 male mice were administered with 100 mg/kg po and percent change in iron levels was determined in Feces; type: functional; outline: as §1
Mus musculus [30] = assay: BDF1 male mice were administered with 100 mg/kg po and percent change in iron levels was determined in Liver; type: functional; outline: as §1
Mus musculus [31] = assay: BDF1 male mice were administered with 100 mg/kg po and percent change in iron levels was determined in Spleen; type: functional; outline: as §1
Mus musculus [32] = assay: BDF1 male mice were administered with 100 mg/kg po and percent change in iron levels was determined in Urine; type: functional; outline: as §1
Mus musculus [33] = assay: BDF1 male mice were administered with the compound and number of survivors was determined at a dose 100 mg/kg intraperitoneal out of 10 tested; type: functional; outline: as §3
Mus musculus [34] = assay: BDF1 male mice were administered with the compound and number of survivors was determined at a dose 100 mg/kg peroral out of 10 tested; type: functional; details: route oral; outline: as §3
Mus musculus [35] = assay: BDF1 male mice were administered with the compound and number of survivors was determined at a dose 150 mg/kg peroral out of 10 tested; type: functional; details: route oral; outline: as §3
Rattus norvegicus [36] = assay: Percent change in iron levels was determined in feces using iron overload rat model where the route of administration is Intraperitoneal; type: functional
Rattus norvegicus [37] = assay: Percent change in iron levels was determined in feces using iron overload rat model where the route of administration is Peroral; type: functional
Rattus norvegicus [38] = assay: Percent change in iron levels was determined in urine using iron overload rat model where the route of administration is Intraperitoneal; type: functional
Rattus norvegicus [39] = assay: Percent change in iron levels was determined in urine using iron overload rat model where the route of administration is Peroral; type: functional
Mus musculus [40] = assay: BDF1 male mice were administered with 100 mg/kg ip and percent change in iron levels was determined in Liver; type: functional; details: route intraperitoneal; outline: as §1
[41] = Half life was determined in the presence of Fe(III) Spectrophotometrically; type: ADME
Outline: (§5)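 Iron(III)-promoted hydrolysis was followed spectrophotometrically in 50% aqueous methanol with Hepes buffer at pH 7.5 and 38 °C. Ester and ferric nitrate were each 1.7 × 10⁻⁴ M. The read-out was the rise in absorbance at 480 nm. Data were fitted by nonlinear least squares for consecutive first-order processes.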

[42] = Half life was determined in the presence of Fe(III) Titrimetrically; type: ADME; outline: as §4
[43] = First order rate constant was determined in the presence of Fe(3+) Spectrophotometrically; type: ADME; outline: as §5
[44] = First order rate constant was determined in the presence of Fe(3+) Titrimetrically; type: ADME; outline: as §4
Mus musculus [45] = assay: BDF1 male mice were administered with 200 mg/kg intraperitoneally and percent change in iron levels was determined in Feces; type: functional; details: route intraperitoneal; outline: as §1
Mus musculus [46] = assay: BDF1 male mice were administered with 200 mg/kg intraperitoneally and percent change in iron levels was determined in Spleen; type: functional; details: route intraperitoneal; outline: as §1
Mus musculus [47] = assay: BDF1 male mice were administered with 200 mg/kg intraperitoneally and percent change in iron levels was determined in Urine; type: functional; details: route intraperitoneal; outline: as §1
Mus musculus [48] = assay: BDF1 male mice were administered with 200 mg/kg intraperitoneally and percent change in iron levels was determined in liver; type: functional; details: route intraperitoneal; outline: as §1
Mus musculus [49] = assay: BDF1 male mice were administered with 200 mg/kg peroral and percent change in iron levels was determined in Liver; type: functional; details: route oral; outline: as §1
Mus musculus [50] = assay: BDF1 male mice were administered with 200 mg/kg peroral and percent change in iron levels was determined in Spleen; type: functional; details: route oral; outline: as §2
Mus musculus [51] = assay: BDF1 male mice were administered with 200 mg/kg peroral and percent change in iron levels was determined in Urine; type: functional; details: route oral; outline: as §2
Mus musculus [52] = assay: BDF1 male mice were administered with 200 mg/kg peroral and percent change in iron levels was determined in Feces; type: functional; details: route oral; outline: as §1
Mus musculus [53] = assay: BDF1 male mice were administered with 200 mg/kg peroral and number of survivors was determined out of 10 tested; type: functional; details: route oral; outline: as §3
Mus musculus [54] = assay: BDF1 male mice were administered with 200 mg/kg intraperitoneally and number of survivors was determined out of 10 tested; type: functional; details: route intraperitoneal; outline: as §3

CC(C)(C)OC(=O)CN(CCN(CC(=O)OC(C)(C)C)Cc1ccccc1O)Cc1ccccc1O
Iron change (Mus musculus [1]): -1%
Iron change (Mus musculus [2]): 10%
Iron change (Mus musculus [3]): -5%
Iron change (Mus musculus [4]): -1%
Iron change (Mus musculus [5]): -13%
Iron change (Mus musculus [6]): 6%
Iron change (Mus musculus [7]): 5%
Iron change (Mus musculus [8]): -27%
No. of survivors (Mus musculus [9]): 10
No. of survivors (Mus musculus [10]): 10

CCOC(=O)CN(CCN(CC(=O)OCC)Cc1ccccc1O)Cc1ccccc1O
Iron change (Mus musculus [11]): 26%
Iron change (Mus musculus [12]): 240%
Iron change (Mus musculus [13]): -77%
Iron change (Mus musculus [14]): -49% and -63%
Iron change (Mus musculus [15]): -34%
Iron change (Mus musculus [16]): 4%
No. of survivors (Mus musculus [17]): 10
No. of survivors (Mus musculus [10]): 8
half-life [18]: 0.58 h
10E2 k1 [19]: 1.99 min⁻¹
10E2 k1 [20]: 1.14 min⁻¹
half-life [21]: 1.01 h

CCCCCOC(=O)CN(CCN(CC(=O)OCCCCC)Cc1ccccc1O)Cc1ccccc1O
Iron change (Mus musculus [22]): -69%
Iron change (Mus musculus [23]): -60%
Iron change (Mus musculus [24]): -11%
Iron change (Mus musculus [25]): 132%
Iron change (Mus musculus [26]): 24%
Iron change (Mus musculus [27]): -2%
Iron change (Mus musculus [28]): 117%
Iron change (Mus musculus [29]): -3%
Iron change (Mus musculus [30]): -12%
Iron change (Mus musculus [31]): 12%
Iron change (Mus musculus [32]): 43%
No. of survivors (Mus musculus [33]): 10
No. of survivors (Mus musculus [34]): 10
No. of survivors (Mus musculus [35]): 8
Iron change (Rattus norvegicus [36]): 114%
Iron change (Rattus norvegicus [37]): 268%
Iron change (Rattus norvegicus [38]): 215%
Iron change (Rattus norvegicus [39]): 390%
Iron change (Mus musculus [40]): -33%

O=C1CN(CCN2CC(=O)Oc3ccccc32)c2ccccc2O1
half-life [41]: 1.97 h
half-life [42]: 1.19 h
10E2 k1 [43]: 0.587 min⁻¹
10E2 k1 [44]: 0.97 min⁻¹
Iron change (Mus musculus [45]): -65%
Iron change (Mus musculus [46]): -17%
Iron change (Mus musculus [47]): 157%
Iron change (Mus musculus [48]): -68%
Iron change (Mus musculus [49]): -56%
Iron change (Mus musculus [50]): -30%
Iron change (Mus musculus [51]): 93%
Iron change (Mus musculus [52]): -2%
No. of survivors (Mus musculus [53]): 10
No. of survivors (Mus musculus [54]): 8
